Measurements as given in ChEMBL document CHEMBL4257556, “Novel 1,3,4-thiadiazole-chalcone hybrids containing catechol moiety: synthesis, antioxidant activity, cytotoxicity and DNA interaction studies” (Medchemcomm, 2018).
Active and inactive are the calls of the source. The rule behind the calls is not given here.

Columns and labels:
Calf thymus DNA [1] = assay: Binding affinity to calf thymus DNA assessed as hyperchromism at 10 uM after 90 mins by UV/visible spectrophotometric analysis; assay type: nucleic-acid assay; settings: Bos taurus
Summary of the method: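 CT-DNA stock in 10 mM Tris-HCl pH 7.9 (A260/A280 1.89–2.01; concentration from ε260 6600 M–1 cm–1). Compound (10, 20 or 40 μM) plus CT-DNA (95 μM) in 40 mM bicarbonate pH 8.4, 37 °C 90 min; spectra 200–800 nm. Hyper/hypochromism at 259 nm from bound versus summed free compound and DNA extinction; triplicate.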

HeLa [2] = assay: Upregulation of miR-206 expression in human HeLa cells at 10 uM after 24 hrs by RT-qPCR method; assay type: functional, cell-based
HeLa [3] = assay: Cell cycle arrest in human HeLa cells assessed as accumulation at sub-G1 phase at 2 times IC50 after 24 hrs in presence of caspase-8 inhibitor Z-IETD-FMK by propidium iodide-staining based flow cytometric method; assay type: functional
Summary of the method: (§1)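 HeLa cells pretreated 2 h with 40 μM peptide caspase inhibitor (Z-DEVD-FMK caspase-3, Z-IETD-FMK caspase-8 or Z-LEHD-FMK caspase-9), then exposed to 2×IC50 compound; subG1 fraction by propidium iodide flow cytometry, compared with samples lacking inhibitor.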

Calf thymus DNA [4] = assay: Binding affinity to calf thymus DNA after 90 mins by spectroscopic titration method; assay type: nucleic-acid assay; settings: Bos taurus
Summary of the method: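 Compound fixed at 40 μM titrated with CT-DNA (2.2–13 × 10–5 M) in 40 mM bicarbonate pH 8.4 after 90 min at 37 °C; absorbance at 259 nm per DNA level. Kb from slope/intercept ratio of [DNA]/(εa–εf) versus [DNA] plot; triplicate assays.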

Calf thymus DNA [5] = assay: Displacement of Hoechst 33258 from calf thymus DNA assessed as fluorescence intensity of compound-DNA complex at 22 uM by fluorescence spectrophotometric analysis relative to control; assay type: nucleic-acid assay; settings: Bos taurus
Summary of the method: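 CT-DNA 100 μM (per phosphate) in 40 mM bicarbonate pH 8.4 pretreated 20 min with Hoechst 33258 (28 μM final), then compound added stepwise. Excitation 350 nm, emission 390–550 nm, read at 444 nm, 10 nm slits; H–DNA as control. Quenching constant K by Stern–Volmer, I0/I versus r = [compound]/[DNA]; triplicate.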

HeLa [6] = assay: Cell cycle arrest in human HeLa cells assessed as accumulation at sub-G1 phase at 2 times IC50 after 24 hrs in presence of caspase-9 inhibitor Z-LEHD-FMK by propidium iodide-staining based flow cytometric method; assay type: functional; summary of the method: as §1
HeLa [7] = assay: Upregulation of MMP9 gene expression in human HeLa cells at 10 uM after 24 hrs by RT-qPCR method; assay type: functional, cell-based
DNA = assay: Induction of Escherichia coli pUC19 DNA cleavage after 90 mins by agarose gel electrophoresis method; assay type: nucleic-acid assay
Summary of the method: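 Plasmid pUC19 (from E. coli XL1 blue; 460 ng, 12 nM) incubated with compound (0.05–0.4 mM; from 2 mM DMSO stock) in 20 μL 40 mM bicarbonate pH 8.4 at 37 °C for 90 min; 1% agarose gel in TAE at 80 V, ethidium bromide staining, UV at 312 nm; supercoiled/nicked/linear forms scored.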

HeLa [8] = assay: Cytotoxicity against human HeLa cells assessed as decrease in cell survival after 72 hrs by MTT assay; assay type: functional, cell-based
Summary of the method: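 HeLa (2000/well), A549 and MRC-5 (5000/well) seeded 20 h before treatment; HL-60 (7000/well) 2 h before. Five concentrations (6.25–100 μM or 3.125–50 μM) from 5 mM DMSO stocks, final DMSO ≤1%, 72 h; survival by MTT. Cisplatin positive control; three independent experiments in triplicate.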

- Activity (Calf thymus DNA [1]): -13.7%
- Kb (Calf thymus DNA [4]): 0.74 ×10³ /M
- Activity (Calf thymus DNA [5]): 60%
- Activity (DNA): inactive
SMILES: Cc1cccc(C(=O)/C=C/c2ccc(C(=O)Nc3nnc(-c4ccc(O)c(O)c4)s3)cc2)c1
- Activity (HeLa [2]): Active
- Activity (HeLa [3]): inactive
- Activity (HeLa [6]): inactive
- Activity (HeLa [7]): Active
- IC50 (HeLa [8]): 9.63 µM
